# Hits are enriched below; roughly 3.9% of the tested compounds scored in any of these assays.
# TAAR1 antag: human TAAR1 antagonism | Q96RJ0 | AID 624466 | inhibition, % at 3 µM | CHO RD-HGA16 TAAR1, Fluo-8 calcium fluorescence, antagonist | hit rate 1.5% among 360,000;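 active = inhibition above a per-plate cutoff, the mean inhibition of test compounds on that plate plus 3 SD, cut at about 49% in these data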;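 note: 0% = DMSO plus EC80 beta-PEA response and 100% = DMSO alone without agonist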
#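 Test system: hTAAR1-expressing CHO RD-HGA16 cells, Gα16-coupled; Probe or stimulus: EC80 β-phenethylamine stimulus; Compound dosing: single nominal final test compound concentration of 3 µM; Timing: 140 s kinetic read after compound, 140 s after agonist; Signal: Fluo-8 calcium-sensitive fluorescence; Measure: % inhibition of agonist calcium response; Controls: DMSO and EC80 PEA controls.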
# CRFR2-BP ag: CRF-BP/CRF-R2 complex agonism; activation, % at 13.2 µM; HEK293 CRF-R2/CRF-BP, calcium dye fluorescence (FLIPR); percent of saturating CRF peptide response; hit rate 0.46% among 350,000; AID 588473;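 active = activation of at least 50%, plus an integration ratio under a set limit after plate pattern correction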;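 note: plate controls were neutral control wells without compound for no effect and CRF at EC100 for full effect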
# TMEM16A inh: blocks the mouse calcium-activated chloride channel TMEM16A. hit rate 1.2% among 310,000. AID 588511. HEK293 TMEM16A/YFP iodide influx fluorescence, ionomycin. Q8BHY3. normalized B-score (activity score, 25-100; higher = stronger inhibition) at 10 µM;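 active = ratio plate-corrected score three or more library SD toward inhibition, starting fluorescence score within five deviations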;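 note: score derived from kinetic fluorescence span divided by baseline fluorescence per well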
# Target sequence (Q8BHY3 whole entry, looked up): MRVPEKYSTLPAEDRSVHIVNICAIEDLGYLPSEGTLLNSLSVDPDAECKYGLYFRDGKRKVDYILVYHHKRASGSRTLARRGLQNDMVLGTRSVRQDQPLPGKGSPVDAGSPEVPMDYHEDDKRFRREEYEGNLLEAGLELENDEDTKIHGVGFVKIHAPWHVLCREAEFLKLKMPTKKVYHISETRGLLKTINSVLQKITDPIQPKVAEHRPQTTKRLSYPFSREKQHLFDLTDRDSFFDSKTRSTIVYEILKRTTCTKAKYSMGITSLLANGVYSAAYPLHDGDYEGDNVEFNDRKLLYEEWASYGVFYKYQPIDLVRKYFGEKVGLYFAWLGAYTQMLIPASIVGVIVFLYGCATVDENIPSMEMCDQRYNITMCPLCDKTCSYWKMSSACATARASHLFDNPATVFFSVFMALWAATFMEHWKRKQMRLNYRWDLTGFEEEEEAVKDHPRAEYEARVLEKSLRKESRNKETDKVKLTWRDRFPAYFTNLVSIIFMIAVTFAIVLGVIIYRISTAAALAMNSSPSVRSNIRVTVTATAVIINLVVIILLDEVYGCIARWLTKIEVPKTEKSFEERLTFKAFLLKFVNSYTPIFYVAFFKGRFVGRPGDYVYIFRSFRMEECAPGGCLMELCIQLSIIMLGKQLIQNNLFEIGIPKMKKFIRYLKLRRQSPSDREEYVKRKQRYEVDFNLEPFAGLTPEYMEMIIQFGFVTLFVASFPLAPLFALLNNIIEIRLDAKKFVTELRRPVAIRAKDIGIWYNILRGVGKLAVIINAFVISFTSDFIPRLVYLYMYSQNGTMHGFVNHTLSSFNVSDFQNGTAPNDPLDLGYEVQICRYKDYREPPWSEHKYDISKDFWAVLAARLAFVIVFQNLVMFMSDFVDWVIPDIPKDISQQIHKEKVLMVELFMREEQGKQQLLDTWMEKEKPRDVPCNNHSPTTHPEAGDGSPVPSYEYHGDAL
# TAAR1 agonist: human TAAR1 agonism; Q96RJ0; CHO RD-HGA16 TAAR1, Fluo-8 calcium fluorescence; vehicle wells 0%, saturating PEA agonist 100%; activation, % at 3 µM; hit rate 0.99% among 360,000; AID 624467;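 active = activation above the mean activation of all test compounds in the run plus 3 SD, cut at about 38% in these data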
#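 Assay system – CHO-derived RD-HGA16 cells with stable Gα16 and human TAAR1 · Compound dosing – one-point dosing at 3 µM (nominal) · Incubation – 17-24 h seeding, 75 min 37 °C dye, 30 min RT · Measured by – kinetic Fluo-8 calcium fluorescence · Control set – DMSO vehicle as 0%, PEA at EC100 as 100% · Repeats – single well for each compound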
# CRFBP-R2 block: CRF-BP/CRF-R2 complex antagonism. HEK293 CRF-R2/CRF-BP, CRF-induced calcium fluorescence. hit rate 0.59% among 350,000. AID 588475. inhibition, % at 11.8 µM;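 active = inhibition of the ligand-induced calcium signal above about 50% at the single tested concentration, limit read from the data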
# ANO1 activ: activates or potentiates the mouse TMEM16A chloride channel; B-score at 10 µM; AID 623877; HEK293 TMEM16A/YFP-H148Q/I152L, iodide quench fluorescence; hits give low values; hit rate 0.3% among 340,000;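 active = fluorescence-ratio B-score plate-corrected deviation score at least 3 library SD below zero, with starting fluorescence score within 5 deviations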;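 note: channel opened by trigger with iodide after compound preincubation; score built on the fluorescence ratio of max minus min over baseline; more negative score means more quench and so TMEM16A activation or potentiation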
# TMEM16A reconf: re-confirmation of mouse TMEM16A chloride channel inhibitors; hit rate 39% among 2,300; inhibition, % at 10 µM; HEK293 TMEM16A/YFP-H148Q, iodide quench fluorescence; ionomycin added to raise cell calcium; AID 652189; shares compounds with TMEM16A inh;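 active = mean duplicate percent inhibition, scaled so buffer wells are 0 and the reference blocker 100, over three buffer SD above buffer mean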
# TMEM16A Ca cntr: alters calcium mobilization in TMEM16A HEK293 cells, counter-screen; shares compounds with TMEM16A inh; TMEM16A/YFP HEK293, Fluo4 calcium mobilization; calcium response (% of ionomycin), % at 10 µM; hit rate 2% among 2,300; AID 652231;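 active = duplicate-averaged calcium signal over 20% of the ionomycin maximum, relative to buffer baseline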;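 note: each well's signal is peak minus trough fluorescence divided by its pre-addition baseline; 0% = buffer wells and 100% = ionomycin wells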
# Parental YFP cnt: parental YFP-HEK293 iodide quench counter-screen activity. shares compounds with TMEM16A inh. ionomycin. YFP ratio F(max-min)/F0 at 10 µM. 2,300 tested, under 10 active;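 active = yellow fluorescent protein signal ratio exceeding the buffer control mean by over 5 SD of those controls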;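 note: ratio is mean of duplicate wells from kinetic YFP trace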
# ClC-1 inh: rat ClC-1 inhibition, TMEM16A specificity screen; shares compounds with TMEM16A inh; CHO ClC-1-YFP, iodide influx fluorescence quench; iodide control reads 0, buffer control 100; ratio percent, % at 10 µM; 2,300 tested, under 10 active; AID 652236;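 active = duplicate-mean ratio percent above the mean of iodide-only control wells, which defines zero, plus 5 of their SD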;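 note: higher percent means stronger block of ClC-1 iodide influx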
# The depositor's hits bear a star; i = inactive; · = not tested or not shown.
SMILES,TAAR1 antag,CRFR2-BP ag,TMEM16A inh,TAAR1 agonist,CRFBP-R2 block,ANO1 activ,TMEM16A reconf,TMEM16A Ca cntr,Parental YFP cnt,ClC-1 inh
COc1ccccc1OCc1ccc(C(=O)Nc2ccncc2)o1,28.2,-0.8,100*,11.9,-7.2,i,34.5%*,i,-0.838,-7.0
COc1ccc(CCNC(=S)c2ccccc2)cc1OC,3.7,0.1,i,4.7,6.8,i,·,·,·,·
O=C1CCCN2N=C(SCC(=O)Nc3cccc(Cl)c3)SC2=N1,-9.3,0.3,i,13.5,-8.4,i,·,·,·,·
CC(C)C(=O)N1CCN(c2nc(-c3ccc(Cl)cc3)cs2)CC1,-22.2,-1.3,25*,-1.4,18.3,i,33.5%*,i,-1.09,-12.0
CCC1SC2=NC(C)=C(C(=O)OCC(C)C)C(/C=C/c3ccccc3OC)N2C1=O (stereo not given),-4.8,11.9,100*,13.3,-5.2,i,i,i,-1.13,-15.5
COc1ccccc1CNC(=O)c1cc(C(=O)CC(C)C)c[nH]1,10.3,0.2,i,0.9,12.5,i,·,·,·,·
O=C(NNc1cc(N2CCOCC2)nc(N2CCOCC2)n1)C12CC3CC(CC(C3)C1)C2,-26.9,-2.2,i,0.4,-11.3,i,·,·,·,·
CC1(C)c2cc(O)ccc2OC1N1CCOCC1 (stereo not given),-2.0,0.2,25*,3.6,10.4,i,i,i,-1,-13.0
COc1ccc(/C=C/c2onc(C)c2S(=O)(=O)N2CCC(C(=O)N3CCC(C)CC3)CC2)cc1,-10.3,3.0,i,-2.9,0.3,i,·,·,·,·
CCN(CC)c1ccc(NC(=O)Nc2ccc(C(C)=O)cc2)cc1,31.8,2.5,i,20.3,-12.2,i,·,·,·,·
O=C1c2ccccc2C(=O)N1c1nccs1,-15.6,3.6,·,3.1,-8.8,i,·,·,·,·
CC1=C(C(=O)OCCOC(C)C)C(c2cccc3ccccc23)NC(=O)N1 (stereo not given),-24.5,-1.8,i,3.1,-16.6,i,·,·,·,·
O=C(Cc1cccs1)Nc1ccc(S(=O)(=O)Nc2ncccn2)cc1,1.6,4.4,25*,10.1,-2.3,i,i,i,-1.11,-6.5
CCCCNC(=S)Nc1ccc(SC(F)F)cc1,-15.4,15.6,100*,2.7,24.2,i,53.5%*,i,-0.95,-15.5
COCCNC(=O)c1ccccc1NC(=O)CCSc1ccccc1,-29.4,-1.6,i,3.4,18.8,i,·,·,·,·
Cc1[nH]n(-c2ccccc2)c(=O)c1C(c1ccc(O)c([N+](=O)[O-])c1)c1c(C)[nH]n(-c2ccccc2)c1=O,35.0,-0.9,100*,26.0,11.8,i,34.5%*,i,-0.923,-11.5
CCOC(=O)C1=C(CSc2nc3ccccc3s2)NC(=O)NC1c1ccc(OC)cc1 (stereo not given),-9.8,1.2,25*,9.3,-10.3,i,i,i,-1.1,-16.0
O=c1c(Sc2ccccc2)c(C(F)(F)F)[nH]n1-c1ccccc1,3.7,4.2,100*,12.2,80.7*,i,23.5%*,i,-1.03,-16.5
Cn1nnnc1SCc1ccc(C(=O)Nc2nccs2)cc1,19.4,-2.1,100*,3.7,10.0,i,i,i,-1.04,-4.5
CCCCCCCC(=O)NNC(=O)Cc1ccccc1,·,-2.9,i,·,-18.4,i,·,·,·,·
Cc1ccc(C)c(N2N=C(C(=O)Nc3cccnc3)CCC2=O)c1,14.5,0.1,·,1.6,-3.2,i,·,·,·,·
COc1cccc(NC(=O)CN(C)C(=O)c2cccc(S(=O)(=O)N3CCN(c4ccc(F)cc4)CC3)c2)c1,27.7,-0.2,100*,5.3,-9.1,i,i,i,-0.977,-2.0
O=C(Cc1ccc(Br)cc1)N(Cc1ccccc1)c1ccccn1,0.2,-5.2,i,0.9,-12.4,i,·,·,·,·
COc1cccc(/C=C2/CN(C)CC3=C2OC(N)=C(C#N)C3c2cccc(OC)c2)c1 (stereo not given),19.1,-0.4,i,4.6,7.5,i,i,i,-1.19,-10.0
CCCc1c(-c2ccc(OC)cc2)ncn1CCc1ccccc1OC,27.0,·,·,14.6,·,·,·,·,·,·
SMILES,TAAR1 antag,CRFR2-BP ag,TMEM16A inh,TAAR1 agonist,CRFBP-R2 block,ANO1 activ,TMEM16A reconf,TMEM16A Ca cntr,Parental YFP cnt,ClC-1 inh
CNC(=O)c1cn2c3c(ccc(Cl)c3c1=O)OC(C)C2 (stereo not given),-8.8,1.3,·,1.9,7.0,i,·,·,·,·
CCOC(=O)N1CCC(N(C(=O)Nc2ccc(Cl)c(Cl)c2)C(C)CC)CC1 (stereo not given),20.4,2.8,25*,9.6,-5.0,i,i,i,-1.08,-11.0
CCN1C=C(Cc2ccc(F)cc2)C2=C(C1)C(c1ccc(F)cc1)C(C#N)=C(N)O2 (stereo not given),19.0,1.0,25*,6.3,-14.1,i,i,i,-1.11,-5.5
Cc1ccc(Cl)cc1NC(=O)CC(O)(C(F)(F)F)C(F)(F)F,-4.2,28.1,100*,7.1,39.2,i,42.5%*,i,-0.946,-18.0
O=C(Nc1ccccc1Cl)c1ccccc1Cl,-2.9,-0.9,i,11.6,17.4,i,·,·,·,·
O=C(Nc1ccsc1C(=O)O)c1cccc(Oc2ccccc2)c1,-48.2,-0.9,100*,4.7,5.8,i,52.0%*,i,-1.02,-8.5
CN(CC(=O)Nc1ccc(F)cc1)C(=O)c1cc(-c2ccco2)nc2ccccc12,39.1,-0.1,i,10.9,-10.4,i,·,·,·,·
O=C(COC(=O)/C=C/c1ccc(OC(F)F)cc1)Nc1ccc2[nH]c(=O)[nH]c2c1,-19.7,5.8,·,0.5,-8.9,i,·,·,·,·
NS(=O)(=O)c1ccc(-c2ccc(/C=N/Nc3ccc(C(=O)O)cc3)o2)cc1,-3.0,2.1,i,2.9,15.2,i,·,·,·,·

# Source: PubChem (several laboratories)
